In ChEMBL document CHEMBL4049449, “Discovery of a Novel Class of Survival Motor Neuron 2 Splicing Modifiers for the Treatment of Spinal Muscular Atrophy” (J Med Chem, 2017):
Converted amounts (≈) assume the structure as drawn.

Columns and labels:
[1] = Permeability of the compound by PAMPA; format: physicochemical; settings: read-out: permeability
Procedure, shortened: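 Parallel artificial membrane permeability: phospholipid-coated filter plate sandwiched between donor compound/buffer and acceptor buffer. Donor concentration at start was compared with donor and acceptor concentrations at end time, giving Pe (10−6 cm/s); membrane retention was also determined.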

hERG (KCNH2) = hERG (KCNH2) (Homo sapiens, UniProt Q12809); experiment: Inhibition of human ERG channel
Sequence of hERG (KCNH2) (Q12809 whole entry): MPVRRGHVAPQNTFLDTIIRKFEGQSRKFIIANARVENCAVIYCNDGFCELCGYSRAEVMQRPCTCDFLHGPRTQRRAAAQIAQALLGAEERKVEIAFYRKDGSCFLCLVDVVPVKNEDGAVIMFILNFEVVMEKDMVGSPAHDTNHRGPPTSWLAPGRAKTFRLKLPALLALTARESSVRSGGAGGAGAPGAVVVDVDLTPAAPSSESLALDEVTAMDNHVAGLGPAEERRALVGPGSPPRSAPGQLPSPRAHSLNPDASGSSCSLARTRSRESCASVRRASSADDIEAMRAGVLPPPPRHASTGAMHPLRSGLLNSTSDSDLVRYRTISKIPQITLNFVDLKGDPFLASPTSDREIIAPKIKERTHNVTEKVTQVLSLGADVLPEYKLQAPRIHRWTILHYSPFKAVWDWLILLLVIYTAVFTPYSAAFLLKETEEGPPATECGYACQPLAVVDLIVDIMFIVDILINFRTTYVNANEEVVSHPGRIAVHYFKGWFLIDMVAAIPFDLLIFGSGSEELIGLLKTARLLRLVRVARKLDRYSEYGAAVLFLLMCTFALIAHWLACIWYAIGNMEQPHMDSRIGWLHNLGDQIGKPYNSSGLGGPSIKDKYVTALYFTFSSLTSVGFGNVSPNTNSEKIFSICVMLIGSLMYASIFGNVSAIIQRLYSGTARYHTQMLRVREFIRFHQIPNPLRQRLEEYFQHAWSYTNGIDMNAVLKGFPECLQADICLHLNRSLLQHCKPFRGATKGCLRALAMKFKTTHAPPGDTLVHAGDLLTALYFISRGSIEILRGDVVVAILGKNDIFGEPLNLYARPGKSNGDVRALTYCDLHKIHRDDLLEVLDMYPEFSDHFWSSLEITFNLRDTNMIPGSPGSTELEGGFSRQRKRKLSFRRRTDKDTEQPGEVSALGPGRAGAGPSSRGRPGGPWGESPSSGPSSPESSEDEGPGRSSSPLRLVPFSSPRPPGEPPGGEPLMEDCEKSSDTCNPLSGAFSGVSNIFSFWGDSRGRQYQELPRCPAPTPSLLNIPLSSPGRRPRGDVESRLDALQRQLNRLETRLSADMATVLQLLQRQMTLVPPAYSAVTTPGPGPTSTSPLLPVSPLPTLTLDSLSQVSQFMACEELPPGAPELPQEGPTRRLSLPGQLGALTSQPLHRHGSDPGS

Salmonella typhimurium [2] = experiment: Genotoxicity in Salmonella typhimurium TA98 in presence of rat liver S9 fraction by Ames test; format: toxicity; settings: salmonella enterica subsp. enterica serovar typhimurium
Procedure, shortened: (§1)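 Ames plate incorporation: strains grown overnight at 37 °C in nutrient broth (TA102 with 0.3 μg/mL tetracycline). Compound at 20–2000 μg/plate in top agar with histidine/biotin, plus rat liver S9 mix (NADP, glucose 6-phosphate, KCl, MgCl2, pH 7.4 phosphate). Vogel–Bonner plates incubated 37 °C, 2 days; colonies counted by image analysis. Positive: dose-dependent ≥2-fold (TA1535, TA98) or ≥1.5-fold (TA97, TA100, TA102) rise over background.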

Homo sapiens [3] = organism: Homo sapiens; experiment: Modulation of patient derived full length SMN2 pre mRNA splicing assessed as inclusion of exon 7
Plasma [4] = experiment: Drug metabolism in rat plasma assessed as amide bond hydrolysis at 1 uM after 15 to 300 mins by LC-MS/MS analysis; format: ADME, cell-free
Salmonella typhimurium [5] = experiment: Genotoxicity in Salmonella typhimurium TA97 in presence of rat liver S9 fraction by Ames test; format: toxicity; settings: salmonella enterica subsp. enterica serovar typhimurium; procedure, shortened: as §1
Cytochrome P450 2D6 = Cytochrome P450 2D6 (Homo sapiens, UniProt P10635); experiment: Inhibition of CYP2D6 (unknown origin); format: ADME
Sequence of Cytochrome P450 2D6 (P10635 whole entry): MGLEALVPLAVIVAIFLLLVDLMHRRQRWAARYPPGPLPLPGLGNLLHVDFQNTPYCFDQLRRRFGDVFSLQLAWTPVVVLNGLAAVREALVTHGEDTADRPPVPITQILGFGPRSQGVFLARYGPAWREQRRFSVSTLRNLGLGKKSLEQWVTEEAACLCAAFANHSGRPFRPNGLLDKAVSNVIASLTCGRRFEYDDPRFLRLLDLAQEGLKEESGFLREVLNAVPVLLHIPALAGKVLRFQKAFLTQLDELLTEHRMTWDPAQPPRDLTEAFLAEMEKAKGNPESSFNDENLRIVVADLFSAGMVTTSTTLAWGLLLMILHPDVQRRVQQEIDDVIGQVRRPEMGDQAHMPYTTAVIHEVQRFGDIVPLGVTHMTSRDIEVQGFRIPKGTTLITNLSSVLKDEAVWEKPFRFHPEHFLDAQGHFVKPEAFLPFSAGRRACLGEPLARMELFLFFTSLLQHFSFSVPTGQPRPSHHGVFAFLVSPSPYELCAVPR

Salmonella typhimurium [6] = experiment: Genotoxicity in Salmonella typhimurium TA100 in presence of rat liver S9 fraction by Ames test; format: toxicity; settings: salmonella enterica subsp. enterica serovar typhimurium; procedure, shortened: as §1
Cytochrome P450 3A4 = Cytochrome P450 3A4 (Homo sapiens, UniProt P08684); experiment: Inhibition of CYP3A4 (unknown origin); format: ADME
Sequence of Cytochrome P450 3A4 (P08684 whole entry): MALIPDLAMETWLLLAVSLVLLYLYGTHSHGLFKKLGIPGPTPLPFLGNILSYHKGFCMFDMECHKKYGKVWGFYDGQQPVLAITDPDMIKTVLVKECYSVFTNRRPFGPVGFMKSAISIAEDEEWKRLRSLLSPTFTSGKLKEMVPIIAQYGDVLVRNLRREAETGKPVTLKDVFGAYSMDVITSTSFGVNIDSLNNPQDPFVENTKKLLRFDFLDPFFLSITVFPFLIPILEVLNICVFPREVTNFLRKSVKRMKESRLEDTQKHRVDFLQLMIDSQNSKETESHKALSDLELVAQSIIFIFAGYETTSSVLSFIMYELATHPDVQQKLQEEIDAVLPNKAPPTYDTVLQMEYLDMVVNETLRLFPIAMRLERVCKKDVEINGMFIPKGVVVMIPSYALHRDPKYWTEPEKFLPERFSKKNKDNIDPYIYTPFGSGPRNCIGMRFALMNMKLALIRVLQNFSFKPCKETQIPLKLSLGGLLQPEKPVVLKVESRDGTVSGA

Salmonella typhimurium [7] = experiment: Genotoxicity in Salmonella typhimurium TA102 in presence of rat liver S9 fraction by Ames test; format: toxicity; settings: salmonella enterica subsp. enterica serovar typhimurium; procedure, shortened: as §1
Plasma [8] = experiment: Drug metabolism in mouse plasma assessed as amide bond hydrolysis at 1 uM after 15 to 300 mins by LC-MS/MS analysis; format: ADME, cell-free
Cytochrome P450 2C9 = Cytochrome P450 2C9 (Homo sapiens, UniProt P11712); experiment: Inhibition of CYP2C9 (unknown origin); format: ADME
Sequence of Cytochrome P450 2C9 (P11712 whole entry): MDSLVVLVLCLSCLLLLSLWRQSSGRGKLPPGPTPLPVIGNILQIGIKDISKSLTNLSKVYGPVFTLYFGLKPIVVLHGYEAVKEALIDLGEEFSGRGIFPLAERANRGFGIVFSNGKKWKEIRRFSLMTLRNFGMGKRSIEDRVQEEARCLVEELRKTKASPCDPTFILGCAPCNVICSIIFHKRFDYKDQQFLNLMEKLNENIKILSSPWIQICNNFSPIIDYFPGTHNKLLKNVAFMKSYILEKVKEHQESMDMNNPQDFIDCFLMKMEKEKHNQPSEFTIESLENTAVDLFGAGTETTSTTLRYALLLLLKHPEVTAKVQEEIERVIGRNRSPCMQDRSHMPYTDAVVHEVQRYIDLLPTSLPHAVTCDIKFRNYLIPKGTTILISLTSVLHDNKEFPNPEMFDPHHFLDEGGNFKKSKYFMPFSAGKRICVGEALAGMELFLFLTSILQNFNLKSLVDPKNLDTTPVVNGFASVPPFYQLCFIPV

[9] = Octanol-phosphate buffer partition co-efficient, log D of the compound at pH 7.4 after 24 hrs by shake flask method; format: physicochemical
Procedure, shortened: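 CAMDIS shake-flask variant: PVDF membranes impregnated with 1-octanol dipped in 25 mM phosphate buffer pH 7.4 containing compound, shaken 24 h at 23 °C. Two octanol/water ratios were run for hydrophilic or lipophilic compounds. Aqueous concentration was measured by LC/MS with and without octanol, and log D was calculated from the difference and the phase ratio.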

[10] = Stability at various pH levels assessed as amide bond hydrolysis; format: physicochemical
Plasma [11] = experiment: Drug metabolism in human plasma assessed as amide bond hydrolysis at 1 uM after 15 to 300 mins by LC-MS/MS analysis; format: ADME, cell-free
Salmonella typhimurium [12] = experiment: Genotoxicity in Salmonella typhimurium TA1535 in presence of rat liver S9 fraction by Ames test; format: toxicity; settings: salmonella enterica subsp. enterica serovar typhimurium; procedure, shortened: as §1
[13] = Glutathione reactivity assessed as GSH adduct formation
Homo sapiens [14] = organism: Homo sapiens; experiment: Modulation of patient derived full length SMN2 pre mRNA splicing assessed as restoration of functional SMN2 to protein level
[15] = Solubility of the compound in phosphate buffer solution at pH 6.5 by HPLC-UV analysis; format: physicochemical
Procedure, shortened: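 Lysa: duplicate samples from 10 mM DMSO stocks, DMSO evaporated, residue taken up in 0.05 M phosphate buffer pH 6.5, stirred 1 h, shaken 2 h, left overnight, filtered. Filtrate and its 1/10 dilution were read by direct UV or HPLC-UV against a four-point calibration; range 0–666 μg/mL for MW 500.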

Mus musculus [16] = experiment: Unbound AUC in neonatal […] FVB mouse plasma at 3 mg/kg, ip qd administered from postnatal day 3 to day 9 by LC-MS/MS analysis; format: ADME, organism-based; settings: in vivo
Procedure, shortened: (§2)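 Plasma AUC determined in a satellite group of neonatal (P10) wild-type mice dosed ip. Free AUC was calculated using the free fraction measured in serum from adult mice.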

Mus musculus [17] = experiment: Unbound AUC in C/C-Allele SMA FVB mouse plasma at 10 mg/kg, po qd for 10 days by LC-MS/MS analysis; format: ADME, organism-based; settings: in vivo, 240 h
Mus musculus [18] = experiment: Induction of SMN protein levels in C/C-Allele SMA FVB mouse brain at 1 mg/kg, po qd for 10 days measured 1 hr post last dose by HTRF assay relative to control; format: functional
Procedure, shortened: (§3)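 Adult C/C-allele SMA mice dosed orally once daily for 10 days at 1, 3 or 10 mg/kg. SMN protein in brain and quadriceps was expressed as % increase over vehicle-treated animals.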

Mus musculus [19] = experiment: Induction of SMN protein levels in neonatal delta7 FVB mouse brain at 1 mg/kg, ip qd administered from postnatal day 3 to day 9 measured 1 hr post last dose by HTRF assay relative to control; format: functional
P-gp = experiment: Substrate activity at mouse P-gp assessed as efflux ratio; format: ADME; settings: not told
Mus musculus [20] = experiment: Induction of SMN protein levels in C/C-Allele SMA FVB mouse quadriceps muscle at 3 mg/kg, po qd for 10 days measured 1 hrs post last dose by HTRF assay relative to control; format: functional; procedure, shortened: as §3
Mus musculus [21] = experiment: Induction of SMN protein levels in C/C-Allele SMA FVB mouse brain at 3 mg/kg, po qd for 10 days measured 1 hr post last dose by HTRF assay relative to control; format: functional; procedure, shortened: as §3
Mus musculus [22] = experiment: Induction of SMN protein levels in neonatal delta7 FVB mouse brain administered as ip qd from postnatal day 3 to day 9 measured 1 hr post last dose by HTRF assay relative to control; format: functional, organism-based
[23] = Total AUC in neonatal wild type FVB mouse plasma at 3 mg/kg, ip qd for 10 days by LC-MS/MS analysis; format: ADME, organism-based; set-up: dose 3 mg/kg, route intraperitoneal, time AUCmax; procedure, shortened: as §2
Mus musculus [24] = experiment: Induction of SMN protein levels in neonatal delta7 FVB mouse brain at 3 mg/kg, ip qd administered from postnatal day 3 to day 9 measured 1 hr post last dose by HTRF assay relative to control; format: functional
Mus musculus [25] = experiment: Induction of SMN protein levels in C/C-Allele SMA FVB mouse quadriceps muscle at 1 mg/kg, po qd for 10 days measured 1 hrs post last dose by HTRF assay relative to control; format: functional; procedure, shortened: as §3
Mus musculus [26] = experiment: Induction of SMN protein levels in neonatal delta7 FVB mouse quadriceps muscle at 0.3 mg/kg, ip qd administered from postnatal day 3 to day 9 measured 1 hr post last dose by HTRF assay relative to control; format: functional
Mus musculus [27] = experiment: Induction of SMN protein levels in C/C-Allele SMA FVB mouse quadriceps muscle administered as po qd for 10 days measured 1 hr post last dose by HTRF assay; format: functional, organism-based; procedure, shortened: as §3
Mus musculus [28] = experiment: Induction of SMN protein levels in neonatal delta7 FVB mouse quadriceps muscle at 1 mg/kg, ip qd administered from postnatal day 3 to day 9 measured 1 hr post last dose by HTRF assay relative to control; format: functional
Mus musculus [29] = experiment: Induction of SMN protein levels in neonatal delta7 FVB mouse quadriceps muscle at 3 mg/kg, ip qd administered from postnatal day 3 to day 9 measured 1 hr post last dose by HTRF assay relative to control; format: functional
[30] = Substrate activity at human P-gp; format: ADME
Mus musculus [31] = experiment: Induction of SMN protein levels in C/C-Allele SMA FVB mouse brain at 10 mg/kg, po qd for 10 days measured 1 hr post last dose by HTRF assay relative to control; format: functional; procedure, shortened: as §3
[32] = Ratio of drug level in wild type FVB mouse brain to plasma at 10 mg/kg, po; format: ADME, organism-based; settings: read-out: BPR
[33] = Fraction unbound in human plasma; format: ADME, cell-free
Mus musculus [34] = experiment: Induction of SMN protein levels in C/C-Allele SMA FVB mouse quadriceps muscle at 10 mg/kg, po qd for 10 days measured 1 hrs post last dose by HTRF assay relative to control; format: functional; procedure, shortened: as §3
Mus musculus [35] = experiment: Induction of SMN protein levels in C/C-Allele SMA FVB mouse brain administered as po qd for 10 days measured 1 hr post last dose by HTRF assay; format: functional, organism-based; procedure, shortened: as §3
Mus musculus [36] = experiment: Induction of SMN protein levels in neonatal delta7 FVB mouse brain at 0.3 mg/kg, ip qd administered from postnatal day 3 to day 9 measured 1 hr post last dose by HTRF assay relative to control; format: functional
[37] = Fraction unbound in mouse plasma; format: ADME, cell-free
[38] = Total AUC in wild type FVB mouse plasma at 10 mg/kg, po qd for 10 days by LC-MS/MS analysis; format: ADME, organism-based; set-up: dose 10 mg/kg, route oral, time AUCmax
Mus musculus [39] = experiment: Induction of SMN protein levels in neonatal delta7 FVB mouse quadriceps muscle administered as ip qd from postnatal day 3 to day 9 measured 1 hr post last dose by HTRF assay relative to control; format: functional, organism-based

Cc1cn2cc(NC(=O)c3ccc(N4CCN(C)CC4)cc3)nc2c(C)n1
Papp [1]: 2.38 ×10⁻⁶ cm/s
IC20 (hERG (KCNH2)): > 10 µM
Activity (Salmonella typhimurium [2]): Non-Toxic
EC1.5 (Homo sapiens [3]): 660 nM
Stability (Plasma [4]): Stable
Activity (Salmonella typhimurium [5]): Non-Toxic
IC50 (Cytochrome P450 2D6): > 50 µM
Activity (Salmonella typhimurium [6]): Non-Toxic
IC50 (Cytochrome P450 3A4): > 50 µM
Activity (Salmonella typhimurium [7]): Non-Toxic
Stability (Plasma [8]): Stable
IC50 (Cytochrome P450 2C9): > 50 µM
logD at 24 h [9]: 2
Stability [10]: Stable
Stability (Plasma [11]): Stable
Activity (Salmonella typhimurium [12]): Non-Toxic
Stability [13]: Stable
EC1.5 (Homo sapiens [14]): 3950 nM
solubility [15]: 111 µg/mL (≈ 305 µM)

Cc1cn2cc(NC(=O)c3ccc(N4CCNC(C)C4)cc3F)nc2c(C)n1 (stereo unspecified)
fAUC (Mus musculus [16]): 790 ng·h/mL
fAUC (Mus musculus [17]): 1580 ng·h/mL
Activity (Salmonella typhimurium [2]): Toxic
EC1.5 (Homo sapiens [3]): 52 nM
Activity (Mus musculus [18]): 0%
Activity (Salmonella typhimurium [5]): Toxic
Activity (Salmonella typhimurium [6]): Toxic
Activity (Mus musculus [19]): 75%
efflux ratio (P-gp): 4.1
Activity (Mus musculus [20]): 54%
Activity (Salmonella typhimurium [7]): Toxic
Activity (Mus musculus [21]): 24%
Activity (Mus musculus [22]): Dose-dependent effect
AUC at 240 h [23]: 3900 ng·h/mL
Activity (Mus musculus [24]): 150%
Activity (Mus musculus [25]): 13%
Activity (Salmonella typhimurium [12]): Toxic
Activity (Mus musculus [26]): 14%
Activity (Mus musculus [27]): Dose-dependent effect
EC1.5 (Homo sapiens [14]): 98 nM
Activity (Mus musculus [28]): 24%
Activity (Mus musculus [29]): 140%
Activity [30]: Not Active
Activity (Mus musculus [31]): 102%
Kp [32]: 3.4
fraction unbound [33]: 0.186
Activity (Mus musculus [34]): 152%
Activity (Mus musculus [35]): Dose-dependent effect
Activity (Mus musculus [36]): 24%
fraction unbound [37]: 0.197
AUC at 240 h [38]: 7900 ng·h/mL
Activity (Mus musculus [39]): Dose-dependent effect
